# Screening results as filed in PubChem.
# CHO parental Ca: ATP-evoked calcium signal inhibitors, parental CHO, primary screen, counter-screen for OX1R antagonist project, cell-based, fluorescence, Fluo-8 calcium dye | 0.63% of 330,000 active | parental CHO-K1, ATP-induced calcium, Fluo-8 fluorescence | inhibition, % at 5.6 µM;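 active means inhibition above that plate's mean sample inhibition plus 3 SD, cut at about 26% in these data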;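 further: 0% = ATP-challenged DMSO wells and 100% = DMSO wells without ATP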
#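 Test system: untransfected parental CHO cell line. Compound: one dose, 5.6 µM nominal. Detection: intracellular calcium via Fluo-8 no-wash fluorescent dye. Measure: % inhibition. Benchmarks: ATP-challenged DMSO wells low, unchallenged DMSO wells high.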
# OX1R antag-1: antagonists of human orexin 1 receptor (OX1R); Orexin/Hypocretin receptor type 1 (Homo sapiens), O43613; OX1R-expressing cells, FRET antagonist read-out; inhibition, % at 6.6 µM; 1.8% of 330,000 active; in the data active means inhibition mostly above about 38%, no sharp cut-off; inactive means mostly below about 40%;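 further: 0% = agonist challenge alone and 100% = reference antagonist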
# EP2 mod: EP2 receptor modulators, cAMP readout, primary screen, cell-based, HTRF cAMP, PGE2 stimulation; Prostaglandin E2 receptor EP2 subtype (Homo sapiens), P43116; EP2-expressing cells, cAMP HTRF FRET, PGE2 co-stimulation; induction, % at 25 µM; 0.83% of 260,000 active; AID 940, 2007;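 active means compounds whose cAMP rise, as percent of the full-agonist control response, exceeds 60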;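 further: rat C6 glioma line stably carrying human EP2 under a CMV promoter; the protocol text gives 20 µM as final concentration; 100% = response of wells given 1 µM PGE2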
# OX1R antag-2: OX1R (HCRTR1) antagonists, primary screen, fluorescence, CHO/OX1R cells, Fluo-8 calcium, orexin A | AID 434989, 2010 | inhibition, % at 5 µM | Orexin/Hypocretin receptor type 1 (Homo sapiens), O43613 | 0.43% of 330,000 active | Fluo-8 calcium fluorescence;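 active means inhibition above its plate's threshold, mean inhibition of all tested compounds on the plate plus 3 SD, cut at about 37% in these data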;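 further: 0% = orexin A challenge wells and 100% = SB-334867-A antagonist wells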
# EP2 antag: human EP2 receptor antagonists, primary screen, TR-FRET cAMP, C6 glioma cells. Prostaglandin E2 receptor EP2 subtype (Homo sapiens), P43116. C6 glioma cells expressing human EP2; cells stimulated with saturating PGE2. inhibition, % at 25 µM. 0.52% of 260,000 active. AID 1422, 2008;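 active means percent inhibition above 40 after rounding to a whole number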;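 further: rat C6 glioma host cells with rolipram phosphodiesterase inhibitor present; the protocol text gives 20 µM as final concentration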
# GPR7 antag: GPR7 receptor antagonists, primary screen, cell-based, fluorescence, single concentration. GPR7-expressing cells, fluorescence antagonist assay. inhibition, % at 4.4 µM. 1.1% of 290,000 active. AID 1861, 2009; in the data active means inhibition above about 16%, passing the limit was not always enough;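 further: cells stimulated with the agonist NPW; 0% = agonist with vehicle and 100% = vehicle without agonist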
# Target sequence (P48145 whole entry, looked up): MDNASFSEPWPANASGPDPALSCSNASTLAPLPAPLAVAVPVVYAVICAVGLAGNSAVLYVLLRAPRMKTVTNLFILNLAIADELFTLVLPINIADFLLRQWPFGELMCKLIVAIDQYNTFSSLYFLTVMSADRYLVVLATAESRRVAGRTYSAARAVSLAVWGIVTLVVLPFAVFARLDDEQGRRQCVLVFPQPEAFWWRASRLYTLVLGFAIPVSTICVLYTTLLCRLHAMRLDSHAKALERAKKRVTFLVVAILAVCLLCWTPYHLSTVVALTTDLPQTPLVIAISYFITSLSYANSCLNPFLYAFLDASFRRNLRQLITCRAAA
# Active calls of the source: *; / = no result shown. Compounds with a hit are over-represented: about 3.7% of the library has one in this group of screens.
SMILES,CHO parental Ca,OX1R antag-1,EP2 mod,OX1R antag-2,EP2 antag,GPR7 antag
COc1ccccc1N1N=C(c2ccc([N+](=O)[O-])cc2)CC1c1ccccc1 (stereo unspecified),55*,7,/,58*,/,9
COc1cc(/C=C2/S/C(=N/S(=O)(=O)Cc3ccccc3)NC2=O)c([N+](=O)[O-])cc1OC,-4,41*,0,-14,13,-9
Cn1cccc1C(=O)OCC(=O)N1CCc2ccccc21,-15,2,/,11,/,/
Nn1c(SCC(=O)Nc2ccc3c(c2)OCO3)nncc1=O,10,24,-8,5,4,-24
O=[N+]([O-])c1ccc2n[nH]nc2c1,-10,18,30,-15,12,-12
O=C(NCc1cccnc1)/C(=C\c1ccc(-c2cccc(Cl)c2)o1)S(=O)(=O)c1ccccc1,-12,16,-8,-15,0,20*
O=C(NCCOc1ccccc1)c1ccccc1Cl,3,-8,/,-13,/,-2
Cc1ccccc1C1NC(c2ccccc2C)C(C)C(=O)C1C (stereo unspecified),-25,-1,/,-22,/,-8
Cn1c(SCC2CCCO2)nnc1-c1ccc([N+](=O)[O-])cc1 (stereo unspecified),-22,41*,-1,-8,5,3
Cc1cc(OCCCCCNCCO)ccc1Cl,-6,11,-5,-13,11,11
COc1ccc(CNc2nc(NCc3ccc(OC)c(OC)c3)n(C(=O)c3cccs3)n2)cc1OC,6,44*,25,-1,14,4
CC(=O)[C@]1(O)CC[C@@H]2[C@H]3C[C@@H](C)C4=CC(=O)CC[C@@]4(C)[C@@H]3[C@@H](O)C[C@]21C,/,/,4,/,50*,/
Cc1ccc2nc(N/N=C/c3cccc(C)n3)cc(C)c2c1,/,/,-45,/,40*,/
NCCc1nnc(SCc2ccccc2F)o1,-4,4,6,-16,5,-10
CN(C)CCCN1C(=O)c2cc3ccccc3cc2C1=O,3,12,/,-3,/,-21
COc1ccc2c(c1)c1c(C)c3cnccc3c(C)c1n2CCCN,/,/,32,/,49*,/
O=C(COc1ccccc1F)OCC(=O)c1ccc([N+](=O)[O-])cc1,1,31*,/,9,/,/
C/C(=N\NC(=O)C(N)=O)c1ccc(NC(=O)c2cccs2)cc1,-8,11,-39,-10,3,7
COCCn1c(Cc2ccccc2)nnc1SC(C)C(=O)NC1CC1 (stereo unspecified),-18,-1,/,-12,/,/
COc1ccc(C(=O)N2CCN(c3cccc(Cl)c3)CC2)cc1,-7,18,-71,-19,9,-5
CN(C)CCC(=O)[C@]1(O)CC[C@@H]2[C@H]3CC=C4C[C@@H](O)CC[C@]4(C)[C@@H]3CC[C@]21C,/,/,-49,/,65*,/
Cc1ccc(C(=O)Nc2cccc3cccnc23)cc1C,-21,68*,/,35,/,3
O=C1c2ccccc2-c2ccc(N(Cc3ccc(Br)cc3)Cc3ccc(Br)cc3)cc21,/,/,18,/,47*,/
CCOC(=O)/C=C/S(=O)(=O)c1ccc(NC(C)=O)cc1,26,-3,6,1,4,18*
Cc1ccccc1NC(=O)C1CCCN1S(=O)(=O)c1cccc2cccnc12 (stereo unspecified),0,43*,-15,6,14,-5
CN(Cc1ccccc1)C(=O)c1ccccc1C(=O)OCC(=O)N(Cc1ccccc1)C(C)(C)C,-20,31*,/,31,/,/
COCCCNC(=O)Cn1ccc(N)nc1=O,5,11,/,-13,/,/
Cc1ccccc1C(=O)Nc1ccc2nc3n(c(=O)c2c1)CCCC3,-21,6,/,-41,/,-12
N#CCn1cc(/C=C2\C(=O)NC(=O)N(c3ccc(Cl)cc3)C2=O)c2ccccc21,/,/,-107,/,84*,/
